From ChEMBL document CHEMBL4428057, “Discovery, Synthesis, and Evaluation of 2,4-Diaminoquinazolines as a Novel Class of Pancreatic β-Cell-Protective Agents against Endoplasmic Reticulum (ER) Stress” (J Med Chem, 2016)
Active and inactive are the calls of the source. The rule behind the calls is not given here.

Tests used:
INS1 [1] = experiment: Protection against tunicamycin induced endoplasmic reticulum stress in rat INS-1 cells assessed as increase in cell viability after 3 days by CellTiter-Glo assay relative to control; format: functional
Summary of the method: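 INS-1 cells at 3×10^3/well (384-well) co-treated with Tm 0.1 µg/mL and compound for 72 h; CellTiter-Glo ATP luminescence. Activity is % rescue, with Tm alone = 0% and DMSO without Tm = 100%. EC50 from ten 2-fold serial dilutions by curve fit; triplicate.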

INS1 [2] = experiment: Suppression of tunicamycin impaired glucose-stimulated insulin secretion in rat INS-1 cells at 10 to 20 uM preincubated for 24 hrs followed by 25 mM glucose addition for 1 hr by ELISA; format: functional, cell-based
Summary of the method: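 INS-1 cells in 96-well plates given Tm 0.1 µg/mL plus compound for 24 h, preincubated 1 h in KRBH (pH 7.4, 2% BSA) with 2.5 mM glucose, then 1 h in 2.5 or 25 mM glucose. Secreted insulin by ELISA, corrected for total protein (Bradford); 2.5 mM glucose without Tm set to 1.0.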

For `COc1ccc(CNc2nc(N3CCCCC3CO)nc3ccccc23)cc1` (racemic), the “%max” value (INS1 [1]) was 80.4% and the Activity (INS1 [2]) was “Active”.
